From publication PMC6263940 (Nature chemical biology, 2018)

Columns and labels:
ABHD12 [1] = molecular target: T1, ABHD12 (Mus musculus, UniProt Q99LR1); test: Lyso-PS hydrolysis assay with membrane lysates of ABHD12-transfected cells; assay type: biochemical
T1 sequence (Q99LR1 1-398): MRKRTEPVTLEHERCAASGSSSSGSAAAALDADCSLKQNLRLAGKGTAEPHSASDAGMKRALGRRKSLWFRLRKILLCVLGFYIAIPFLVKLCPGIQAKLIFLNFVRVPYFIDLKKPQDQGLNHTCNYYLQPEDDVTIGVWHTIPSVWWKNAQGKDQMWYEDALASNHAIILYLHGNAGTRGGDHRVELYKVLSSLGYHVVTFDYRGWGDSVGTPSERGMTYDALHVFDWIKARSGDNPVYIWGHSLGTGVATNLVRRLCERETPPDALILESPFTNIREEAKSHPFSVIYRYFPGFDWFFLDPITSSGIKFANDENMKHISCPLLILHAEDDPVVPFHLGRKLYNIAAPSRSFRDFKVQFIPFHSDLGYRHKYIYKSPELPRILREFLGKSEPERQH
Method in brief: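 Membrane lysate of ABHD12-transfected cells in DPBS incubated with 17:1 lyso-PS (100 μM final) for 20 min at 37 °C. Quenched in 2:1 CHCl₃/MeOH with 15:0 FFA internal standard. Activity is the LC-MS 17:1 FFA/15:0 FFA peak-area ratio minus mock-transfected membrane activity. IC50 fitted as log(inhibitor) vs normalized response.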

ABHD12 [2] = molecular target: T2, ABHD12 (Homo sapiens, UniProt Q8N2K0); assay type: cell-based
T2 sequence (Q8N2K0 1-398): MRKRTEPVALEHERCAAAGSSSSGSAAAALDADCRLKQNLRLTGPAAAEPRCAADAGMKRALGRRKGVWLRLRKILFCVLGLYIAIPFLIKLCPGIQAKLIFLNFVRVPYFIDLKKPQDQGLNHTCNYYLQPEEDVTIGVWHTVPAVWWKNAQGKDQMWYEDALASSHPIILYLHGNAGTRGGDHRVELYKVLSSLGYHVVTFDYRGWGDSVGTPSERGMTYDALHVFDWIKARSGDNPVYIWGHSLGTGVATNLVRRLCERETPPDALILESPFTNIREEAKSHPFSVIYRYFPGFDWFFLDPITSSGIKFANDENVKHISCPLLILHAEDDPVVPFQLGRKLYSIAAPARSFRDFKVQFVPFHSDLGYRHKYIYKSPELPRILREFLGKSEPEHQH
Method in brief: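 THP-1 cells (6 million in 10 mL) given test compound (1–1000 nM) or DMSO for 4 h at 37 °C, 5% CO₂, then washed twice in ice-cold DPBS. Membrane proteome incubated with 17:1 lyso-PS (100 μM final), 20 min, 37 °C. Readout is the LC-MS 17:1 FFA/15:0 FFA ratio minus the JJH350 (10 μM)-treated membrane background. IC50 fitted as log(inhibitor) vs normalized response.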

ABHD12 [3] = molecular target: T1, ABHD12; test: Ex vivo gel-based competitive ABPP; assay type: in vivo
serine hydrolases = test: ABPP of brain serine hydrolase activities from treated mice; assay type: in vivo, mouse; conditions: gel- and MS-based ABPP, more than 65 other serine hydrolases quantified
Method in brief: (§1)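 Mice dosed i.p. with test compound (30 mg/kg) or vehicle and killed after 4 h (isoflurane, then cervical dislocation). Brain membrane serine hydrolase activities quantified by MS-based ABPP. Each protein's value is the mean of median peptide ratios (treated vs vehicle) ± SEM, from n = 4 or 3 independent samples per compound.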

ABHD2 = molecular target: T3, ABHD2 (Mus musculus, UniProt Q9QXM0); test: Quantitative MS-ABPP of brain membrane proteome from treated mice: ABHD2; assay type: in vivo; conditions: 30 mg/kg, i.p., 4 h
T3 sequence (Q9QXM0 1-425): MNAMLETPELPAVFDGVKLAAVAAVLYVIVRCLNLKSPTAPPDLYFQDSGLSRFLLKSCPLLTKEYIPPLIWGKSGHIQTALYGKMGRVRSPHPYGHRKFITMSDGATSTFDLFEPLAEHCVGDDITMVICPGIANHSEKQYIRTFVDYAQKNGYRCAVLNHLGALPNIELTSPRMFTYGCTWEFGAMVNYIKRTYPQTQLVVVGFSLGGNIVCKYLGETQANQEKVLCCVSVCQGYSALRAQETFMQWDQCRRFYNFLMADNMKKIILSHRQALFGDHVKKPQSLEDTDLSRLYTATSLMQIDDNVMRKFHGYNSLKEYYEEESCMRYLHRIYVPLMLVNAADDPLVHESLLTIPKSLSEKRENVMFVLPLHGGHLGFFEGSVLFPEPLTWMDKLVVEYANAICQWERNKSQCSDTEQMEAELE
Method in brief: as §1

PLA2G6 = molecular target: T4, PLA2G6 (Mus musculus, UniProt P97819); test: Quantitative MS-ABPP of brain membrane proteome from treated mice: PLA2G6; assay type: in vivo; conditions: 30 mg/kg, i.p., 4 h
T4 sequence (P97819 1-807): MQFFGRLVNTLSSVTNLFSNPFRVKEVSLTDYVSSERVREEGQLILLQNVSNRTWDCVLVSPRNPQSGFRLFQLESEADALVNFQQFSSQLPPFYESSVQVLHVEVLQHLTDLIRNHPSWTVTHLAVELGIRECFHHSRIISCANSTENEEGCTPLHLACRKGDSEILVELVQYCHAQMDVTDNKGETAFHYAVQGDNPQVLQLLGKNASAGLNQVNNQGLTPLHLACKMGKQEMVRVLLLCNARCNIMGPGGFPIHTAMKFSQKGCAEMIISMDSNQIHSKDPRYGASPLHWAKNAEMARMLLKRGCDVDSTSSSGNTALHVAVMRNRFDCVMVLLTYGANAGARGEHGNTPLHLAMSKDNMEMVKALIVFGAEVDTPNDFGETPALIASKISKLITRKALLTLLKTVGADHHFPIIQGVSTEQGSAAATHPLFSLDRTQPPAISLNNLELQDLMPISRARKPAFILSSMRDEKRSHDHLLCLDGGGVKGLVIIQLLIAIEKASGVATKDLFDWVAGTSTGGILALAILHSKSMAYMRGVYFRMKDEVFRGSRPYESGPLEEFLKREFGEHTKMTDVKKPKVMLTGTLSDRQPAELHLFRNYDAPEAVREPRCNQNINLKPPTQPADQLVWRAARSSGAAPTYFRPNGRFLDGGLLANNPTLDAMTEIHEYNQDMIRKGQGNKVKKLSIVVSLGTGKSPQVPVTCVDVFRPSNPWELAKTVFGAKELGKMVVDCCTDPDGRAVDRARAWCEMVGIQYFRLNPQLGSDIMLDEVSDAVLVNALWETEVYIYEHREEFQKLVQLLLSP
Method in brief: as §1

mice = test: Two-week daily dosing, overt signs of toxicity; assay type: in vivo, mouse; conditions: adult mice, 30 mg/kg daily, p.o., two weeks
LCMV clone 13 = conditions: mouse, in vivo

SMILES: FC(F)(F)Oc1ccc(Oc2ccnc(N3CCC(NC(=S)Nc4cccnc4)CC3)c2Cl)c(Cl)c1 [DO264, N-3-pyridyl-N’-(1-[3-chloro-4-{2-chloro-4-(trifluoromethoxy)phenoxy}pyridine-2-yl]piperidin-4-yl)thiourea]
- time dependence of ABHD12 inhibition (ABHD12 [1]; 30-45 min or no preincubation, ABHD12-transfected HEK293T lysate 0.2 mg/mL): did not show time-dependent inhibition
- ABHD12 activity after dilution of inhibitor-treated lysates (ABHD12 [1]; ABHD12-transfected HEK293T lysates, preincubated 20 min, diluted five-fold): recovery of ABHD12 activity
- IC50 (ABHD12 [2]): 26 nM
- brain ABHD12 activity at 48 h post-dosing (ABHD12 [3]; 30 mg/kg, i.p.): partial recovery
- time post-treatment over which inhibition of brain ABHD12 activity was observed (ABHD12 [3]; 30 mg/kg, i.p.): 4 to 24 h
- brain ABHD12 activity, ex vivo analysis with JJH350 probe (ABHD12 [3]; C57BL/6 mice, 30 and 60 mg/kg, i.p. (4 h or 24 h) or p.o. (4 h)): complete inhibition
- inhibition of ABHD12 in peripheral tissues of mice (ABHD12 [3]; i.p., 30 mg/kg, 4 h, FP-Rh and JJH350 probes): selectively inhibited
- selectivity for ABHD12 in vivo (serine hydrolases): excellent selectivity
- reduction in ABHD2 activity in treated mice (ABHD2): 40-50%
- reduction in PLA2G6 activity in treated mice (PLA2G6): 40-50%
- overt signs of toxicity, such as weight loss or behavioral distress (mice): neither compound produced overt signs of toxicity
- pathological response to Cl13 infection, in comparison to (S)-DO271 (LCMV clone 13): heightened pathology
- pro-inflammatory chemokines in BALF compared to control group (LCMV clone 13): increases
- total protein in bronchoalveolar lavage fluid (BALF) compared to control group (LCMV clone 13): increases
- fraction of treated ABHD12(−/−) mice that died prior to sacrifice at day 10 (LCMV clone 13; ip, 30 mg/kg): 30-40%
